# Screening results from PubChem.
# A selection: hits, their analogues and other compounds. The true share with any hit is near 2.8%.
# PAFAH1B3 FP inh – inhibitors of human PAFAH1B3; Q15102; recombinant PAFAH1B3, FP-rhodamine probe, fluorescence polarization; inhibition, % at 3.39 µM; 340,000 compounds, 0.28% hits;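 active means inhibition above the screen-wide average of all tested compounds plus 3 SD, cut at about 25% in these data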
# Target sequence (Q15102 whole entry, looked up): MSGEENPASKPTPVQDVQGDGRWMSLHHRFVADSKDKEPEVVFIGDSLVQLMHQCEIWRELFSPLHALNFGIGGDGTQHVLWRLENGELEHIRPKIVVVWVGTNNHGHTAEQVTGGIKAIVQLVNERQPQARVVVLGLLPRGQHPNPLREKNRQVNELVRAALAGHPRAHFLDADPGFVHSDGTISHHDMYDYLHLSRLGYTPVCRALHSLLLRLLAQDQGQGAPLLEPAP
# HTRA1 inh – inhibitors of human serine peptidase HTRA1 | recombinant HTRA1, FP-rhodamine activity-based probe, fluorescence polarization | inhibition, % at 5.96 µM | 340,000 compounds, 0.5% hits | AID 504803; in the data active means inhibition above about 36%
# pPAFAH FP inh – pPAFAH (human) enzyme inhibition | Q13093 | recombinant pPAFAH, FP-rhodamine probe fluorescence polarization | inhibition, % at 3.39 µM | 330,000 compounds, 1.5% hits;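 active means inhibition above the mean inhibition across the screen plus 3 SD, cut at about 25% in these data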;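 further: inhibitors block binding of the rhodamine activity-based probe so polarization drops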
# ABHD4 inh – inhibitors of mouse ABHD4; AID 720543; purified mABHD4, FP-Rh probe fluorescence polarization; Q8VD66; 370,000 compounds, 0.54% hits; inhibition, % at 8.92 µM;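 active means inhibition exceeding the mean over every tested compound plus 3 SD, cut at about 30% in these data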
#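 Assay system: Wild-type mouse ABHD4 protein | Medium: HEPES pH 7.0 buffer, 150 mM NaCl, 0.01% Pluronic F-127 | Incubation: Enzyme–compound pre-incubation 45 min, then probe 60 min, both 25 °C | Technique: Fluorescence polarization with parallel and perpendicular emission, 525/598 nm | Evaluation: % inhibition of FP-Rh probe binding versus controls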
# PAFAH2 FP inh – inhibitors of human PAFAH2. Q99487. recombinant PAFAH2, FP-rhodamine activity probe, fluorescence polarization. inhibition, % at 3.39 µM. 340,000 compounds, 0.99% hits. AID 492956;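 active means inhibition above the mean over all tested compounds plus 3 SD, cut at about 30% in these data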;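 further: inhibitors block probe labeling of enzyme so polarization drops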
# PAFAH1B2 FP inh – PAFAH1B2 (human) inhibition; inhibition, % at 3.39 µM; 340,000 compounds, 1.2% hits; P68402; recombinant PAFAH1B2, FP-rhodamine activity probe, fluorescence polarization;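 active means inhibition above the mean of all tested compounds plus 3 SD, cut at about 24% in these data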
# Target sequence (P68402 whole entry, looked up): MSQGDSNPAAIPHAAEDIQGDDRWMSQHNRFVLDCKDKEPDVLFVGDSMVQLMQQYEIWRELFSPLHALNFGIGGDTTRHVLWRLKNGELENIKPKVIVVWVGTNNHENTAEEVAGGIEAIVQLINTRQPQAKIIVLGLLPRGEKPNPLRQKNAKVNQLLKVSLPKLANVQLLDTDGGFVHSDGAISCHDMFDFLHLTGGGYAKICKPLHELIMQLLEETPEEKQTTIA
# PAFAH2 FP conf – PAFAH2 (human) inhibition, confirmed; shares compounds with PAFAH2 FP inh; recombinant PAFAH2, FP-rhodamine activity probe, fluorescence polarization; inhibition, % at 3.39 µM; 2,300 compounds, 65% hits; AID 493030;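 active means mean inhibition over three repeats above a set limit taken from the earlier primary screen, cut at about 30% in these data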;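 further: inhibitor blocks binding of rhodamine activity probe so polarization falls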
# Numbers stand for hits; n = inactive; x = not tested or not shown.
SMILES,PAFAH1B3 FP inh,HTRA1 inh,pPAFAH FP inh,ABHD4 inh,PAFAH2 FP inh,PAFAH1B2 FP inh,PAFAH2 FP conf
COc1ccccc1NS(=O)(=O)c1ccc(O)c(C(=O)OCC(=O)c2ccc(Cl)cc2Cl)c1,n,n,n,n,38,n,n
CCOC(=O)CC1=C(C(=O)OCC)C(c2ccc(C)o2)C(C#N)=C(N)O1 (stereo unspecified),n,n,n,n,n,n,x
C=CCn1c(C)cc(C(=O)COC(=O)/C=C/c2cccc(OC)c2)c1C,n,n,n,n,55,n,46
O=C(COC(=O)C1C2CC3OC(=O)C1C3C2)Nc1cccc(C(F)(F)F)c1 (stereo unspecified),n,n,n,n,70.8,n,78.5
CCOC(=O)Cc1c(C)nc2c(-c3cccc(Br)c3)c[nH]n2c1=O,n,n,n,n,32.6,n,n
O=C(CCc1ccccc1)N[C@H]1[C@H](OC(=O)c2cccnc2)CCC[C@@]12C(=O)N(Cc1ccccc1)c1ccccc12,x,x,x,n,x,x,x
Cc1nc(NC(=O)COC(=O)c2ccc(CO)cc2)c(Cl)cc1Cl,n,n,n,n,44.2,n,n
O=C(/C=C/c1ccccc1)OCN1C(=O)c2ccccc2C1=O,n,n,n,n,32.9,n,n
CCCc1c(C(=O)NNc2ccc(C)cc2)cnn1-c1ccccc1,n,n,n,n,33,n,n
O=C(COC(=O)c1ccco1)Nc1cc(S(=O)(=O)N2CCCCC2)ccc1Cl,n,n,n,n,55,n,46
COc1ccccc1Nc1nc(NCc2ccco2)c2ccccc2n1,x,x,n,n,x,x,x
O=C(O)c1cccc(N2C(=O)c3cccc4cccc(c34)C2=O)c1,n,n,x,n,n,n,x
Cc1ccc(C(=O)Oc2ccc(Br)cc2C(=S)N2CCOCC2)cc1,n,n,n,n,32,n,33
Cc1noc(C)c1COc1ccc(C(=O)OCc2nnc(-c3ccc(Cl)cc3)o2)cc1,n,n,n,n,66.2,n,68.5
Cc1ccc(N2CC(C(=O)Nc3c4c(nn3C(C)(C)C)CS(=O)(=O)C4)CC2=O)cc1C (stereo unspecified),n,n,n,n,158,n,n
CSCCC(NS(=O)(=O)c1ccc(Cl)c(Cl)c1)C(=O)O (stereo unspecified),n,n,n,n,68.0,n,70.8
COc1ccc(S[C@]2(C(=O)N3CCCC3)CC(=O)N(C(=O)C3CC3)[C@@H]2c2ccc(OC)cc2)cc1,x,x,x,n,x,x,x
O=C(OCc1nnc(-c2ccccc2)o1)c1ccc(Br)o1,n,n,n,n,n,n,x
COc1ccc(C)cc1NC(=O)COC(=O)c1ccccc1SCC(=O)N1CCCC1,n,n,n,n,n,n,x
CCCCNC(=O)C[C@H]1C[C@@]2(C(=O)OC)C(=C[C@H](C(C)C)O[C@@H]2C2CC2)N(Cc2ccc3c(c2)OCO3)C1=O,x,x,x,n,x,x,x
COc1ccc(O)c(C(=O)c2cnn(C(=O)c3cc(C)oc3C)c2)c1,n,n,n,n,41.0,n,n
O=C(NCC(c1ccco1)N1CCCC1)c1cccc(NS(=O)(=O)c2ccc(Br)cc2)c1 (stereo unspecified),n,n,n,n,n,n,x
O=C(COC(=O)c1ccc(O)cc1)NCC1COc2ccccc2O1 (stereo unspecified),n,n,n,n,32,n,n
O=C(NC1CCCCN(Cc2ccc(Cl)cc2)C1=O)c1ccc(COc2ccccc2)cc1 (stereo unspecified),x,x,x,n,x,x,x
O=C(COc1c(Br)cc(Br)c2cccnc12)N1CCCCC1,n,n,n,n,n,n,x
Cc1ccsc1C(=O)OCc1nnc(-c2ccccc2)o1,n,n,n,n,50.8,n,n
COc1ccc(CNS(=O)(=O)/C=C/c2ccc(F)cc2CNC(=O)OC(C)(C)C)cc1,x,x,x,n,x,x,x
Cc1ccc(C(=O)O/N=C2\CCCc3ccccc32)cc1,n,n,n,n,42,n,40
Cc1nc2ccc(C(=O)OCc3nnc(-c4ccc(Br)cc4)o3)cc2nc1C,n,n,n,n,n,n,x
O=C(OCCOc1ccccc1F)c1cccc(S(=O)(=O)N2CCOCC2)c1,n,n,n,n,29.7,n,n
